pIC50: −log10 of the molar value. Active and inactive are the calls of the source. The calls are words filed in the database; no cut-off is given here.
How the values were obtained:
[1] = target: Cyclin-dependent kinase 1/cyclin B (Homo sapiens, UniProt P06493); test: Inhibition of CDK1/Cyclin B in presence of 100 uM ATP; type: protein-complex assay
[2] = system: HT-29; test: Inhibition of GAPDH mRNA synthesis in HT29 cells measured as number of copies per 10^6 cells by RT PCR at 50 uM after 12 hrs; type: functional, Homo sapiens
Summary of the method: (§1)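 HT-29 cells (5 × 10⁶) treated for 3, 6 or 12 h; total RNA extracted with TRI reagent, 3 µg reverse transcribed with random primers and M-MLV RT (42 °C, 60 min). Absolute transcript copies quantified by TaqMan real-time PCR, 50 cycles, against diluted gene-specific amplicon standards (30–1 000 000 copies); duplicate PCR per sample; values are means of four determinations ± SD.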

[3] = system: HT-29; test: Cell cycle arrest in HT29 cells by accumulation at G2/M phase at 50 uM after 3 hrs; type: functional, Homo sapiens
Summary of the method: (§2)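 Subconfluent, asynchronous HT-29 cells were treated 3, 6 or 12 h, then pulsed with 10 µM BrdU for 30 min at 37 °C. Cells were fixed in ice-cold 70% ethanol, DNA denatured in 2 M HCl and neutralised with borate. Staining used FITC anti-BrdU, then propidium iodide (0.1 mg/mL) with RNase A. Analysis by flow cytometry with 488 nm laser.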

[4] = system: HT-29; test: Inhibition of CEA mRNA synthesis in HT29 cells measured as number of copies per 10^6 cells by RT PCR at 50 uM after 6 hrs; type: functional, Homo sapiens
Summary of the method: (§3)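 HT-29 cells were treated 3, 6 or 12 h; total RNA extracted with TRI reagent. 3 µg RNA reverse-transcribed with random primers and M-MLV RT at 42 °C for 60 min. CEA transcripts quantified by TaqMan real-time PCR: 50 cycles of 95 °C 15 s and 65 °C 15 s. Absolute copies came from amplicon standards of 30 to 10^6 copies, expressed per 10^6 cells. Samples run in duplicate PCR; values average of four determinations ± SD.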

[5] = system: MCF7; test: Increase in p53 expression level in MCF7 cells at 50 uM after 24 hrs; type: functional, cell-based; conditions: Homo sapiens
Summary of the method: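 MCF7 cells were treated 24 h, lysed in Laemmli buffer and run on 10% SDS-PAGE. Proteins were blotted to nitrocellulose; loading checked with Ponceau-S; blocked with 5% milk in PBS-Tween. Specific antibodies applied overnight (pRb phosphosites Ser780, Ser807, Thr821; p53; p21WAF1), then peroxidase secondary at 1:2000 with ECL detection.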

[6] = system: MCF7 (Homo sapiens); test: Reduction of RNA polymerase 2 CTD phosphorylation in MCF7 cells after 24 hrs
[7] = target: Mitogen-activated protein kinase 1 (Homo sapiens) (UniProt P28482); test: Activity of MAPK1 at 10 uM
Summary of the method: (§4)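 Radiometric kinase assay at 10 µM inhibitor, run in duplicate. c-Abl, CHK1, GSK3β, p70S6K, PKA and PKBα were run in 8 mM MOPS pH 7.0 with 0.2 mM EDTA. MAPK1 and SAPK2α were run in 25 mM Tris pH 7.5 with 0.02 mM EGTA. CK2 was run in 20 mM HEPES pH 7.6, 0.15 M NaCl, 0.1 mM EDTA, 2 mM DTT and 0.1% Triton X-100. All had 10 mM Mg-acetate, 10 µM ATP, [γ-33P]ATP and a peptide substrate; 40 min; H3PO4 stop; P30 filter; scintillation counting.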

[8] = system: HT-29; test: Inhibition of EpCAM mRNA synthesis in HT29 cells measured as number of copies per 10^6 cells by RT PCR at 50 uM after 3 hrs; type: functional, Homo sapiens; summary of the method: as §1
[9] = system: HT-29; test: Cell cycle arrest in HT29 cells by accumulation at S phase at 50 uM after 3 hrs; type: functional, Homo sapiens; summary of the method: as §2
[10] = system: MCF7; test: Viability of MCF7 cells at 100 uM; type: functional, Homo sapiens
Summary of the method: (§5)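 Cells grown in DMEM with 10% FCS and 4 mM glutamine at 37 °C, plated in 96-well format, preincubated 12 h, then exposed 72 h. Live cells measured by Calcein AM (1 h) fluorescence at 485/538 nm; % viable cells given at 100 µM compound.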

[11] = system: HT-29; test: Inhibition of EpCAM mRNA synthesis in HT29 cells measured as number of copies per 10^6 cells by RT PCR at 50 uM after 6 hrs; type: functional, Homo sapiens; summary of the method: as §1
[12] = system: HT-29; test: Inhibition of CEA mRNA synthesis in HT29 cells measured as number of copies per 10^6 cells by RT PCR at 50 uM after 12 hrs; type: functional, Homo sapiens; summary of the method: as §3
[13] = system: HT-29; test: Cell cycle arrest in HT29 cells by accumulation at G0/G1 phase at 50 uM after 12 hrs; type: functional, Homo sapiens; summary of the method: as §2
[14] = target: Serine/threonine-protein kinase Chk1 (Homo sapiens) (UniProt O14757); test: Activity of CHK1 at 10 uM; summary of the method: as §4
[15] = target: Cyclin-dependent kinase 4/cyclin D1 (Homo sapiens, UniProt P11802); test: Inhibition of CDK4/Cyclin D1 in presence of 100 uM ATP; type: protein-complex assay
[16] = target: Cyclin-dependent kinase 2/cyclin E (Homo sapiens) (UniProt P24864+P24941+O96020); test: Activity of CDK2/Cyclin E at 10 uM; type: protein-complex assay
[17] = target: T1, Cyclin-dependent kinase 2/cyclin E (Homo sapiens, UniProt P24941); test: Inhibition of CDK2/Cyclin E in presence of 15 uM ATP; type: protein-complex assay
[18] = target: Tyrosine-protein kinase ABL1 (Homo sapiens) (UniProt P00519); test: Activity of c-ABL at 10 uM; summary of the method: as §4
[19] = system: HT-29; test: Inhibition of GAPDH mRNA synthesis in HT29 cells measured as number of copies per 10^6 cells by RT PCR at 50 uM after 3 hrs; type: functional, Homo sapiens; summary of the method: as §1
[20] = system: HT-29; test: Inhibition of GAPDH mRNA synthesis in HT29 cells measured as number of copies per 10^6 cells by RT PCR at 50 uM after 6 hrs; type: functional, Homo sapiens; summary of the method: as §1
[21] = target: Cyclin-dependent kinase 7/ cyclin H (Homo sapiens, UniProt P50613); test: Inhibition of CDK7/Cyclin H in presence of 100 uM ATP; type: protein-complex assay
[22] = target: Glycogen synthase kinase-3 beta (Homo sapiens) (UniProt P49841); test: Activity of GSK3-beta at 10 uM; summary of the method: as §4
[23] = system: HT-29; test: Inhibition of EpCAM mRNA synthesis in HT29 cells measured as number of copies per 10^6 cells by RT PCR at 50 uM after 12 hrs; type: functional, Homo sapiens; summary of the method: as §1
[24] = target: T1, Cyclin-dependent kinase 2/cyclin E; test: Inhibition of CDK2/Cyclin E in presence of 100 uM ATP; type: protein-complex assay
[25] = target: Mitogen-activated protein kinase 14 (Homo sapiens) (UniProt Q16539); test: Activity of SAPK2-alpha at 10 uM; summary of the method: as §4
[26] = system: HOS; test: Viability of HOS cells at 100 uM; type: functional, Homo sapiens; summary of the method: as §5
[27] = system: HT-29; test: Cell cycle arrest in HT29 cells by accumulation at G2/M phase at 50 uM after 12 hrs; type: functional, Homo sapiens; summary of the method: as §2
[28] = target: CDK9/cyclin T1 (Homo sapiens) (UniProt O60563+P50750); test: Activity of CDK9/Cyclin T1 at 10 uM; type: protein-complex assay
[29] = target: Ribosomal protein S6 kinase (P70S6K) (Homo sapiens) (UniProt Q9UBS0+P23443); test: Activity of P70S6K at 10 uM; type: protein-complex assay; summary of the method: as §4

Sequence of Mitogen-activated protein kinase 1 (Homo sapiens) (P28482 whole entry): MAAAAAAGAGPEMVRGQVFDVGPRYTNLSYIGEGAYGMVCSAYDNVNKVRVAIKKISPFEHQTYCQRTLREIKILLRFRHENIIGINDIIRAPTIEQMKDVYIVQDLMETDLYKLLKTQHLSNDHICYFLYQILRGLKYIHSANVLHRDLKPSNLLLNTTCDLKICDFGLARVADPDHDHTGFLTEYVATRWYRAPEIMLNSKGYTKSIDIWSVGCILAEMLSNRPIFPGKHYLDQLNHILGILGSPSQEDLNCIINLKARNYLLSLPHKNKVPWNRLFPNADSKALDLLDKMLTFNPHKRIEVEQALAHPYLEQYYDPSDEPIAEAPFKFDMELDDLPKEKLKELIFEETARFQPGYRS
Sequence of Mitogen-activated protein kinase 14 (Homo sapiens) (Q16539 whole entry): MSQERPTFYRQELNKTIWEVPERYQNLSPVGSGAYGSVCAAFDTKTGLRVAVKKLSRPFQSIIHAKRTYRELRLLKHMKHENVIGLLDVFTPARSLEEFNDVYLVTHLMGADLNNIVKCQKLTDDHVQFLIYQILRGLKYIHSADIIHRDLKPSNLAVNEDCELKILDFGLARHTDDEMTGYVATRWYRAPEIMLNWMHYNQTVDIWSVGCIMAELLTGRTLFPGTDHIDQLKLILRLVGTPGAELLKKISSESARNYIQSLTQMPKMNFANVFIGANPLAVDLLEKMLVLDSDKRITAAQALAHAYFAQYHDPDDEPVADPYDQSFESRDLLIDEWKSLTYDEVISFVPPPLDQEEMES
Sequence of Tyrosine-protein kinase ABL1 (Homo sapiens) (P00519 whole entry): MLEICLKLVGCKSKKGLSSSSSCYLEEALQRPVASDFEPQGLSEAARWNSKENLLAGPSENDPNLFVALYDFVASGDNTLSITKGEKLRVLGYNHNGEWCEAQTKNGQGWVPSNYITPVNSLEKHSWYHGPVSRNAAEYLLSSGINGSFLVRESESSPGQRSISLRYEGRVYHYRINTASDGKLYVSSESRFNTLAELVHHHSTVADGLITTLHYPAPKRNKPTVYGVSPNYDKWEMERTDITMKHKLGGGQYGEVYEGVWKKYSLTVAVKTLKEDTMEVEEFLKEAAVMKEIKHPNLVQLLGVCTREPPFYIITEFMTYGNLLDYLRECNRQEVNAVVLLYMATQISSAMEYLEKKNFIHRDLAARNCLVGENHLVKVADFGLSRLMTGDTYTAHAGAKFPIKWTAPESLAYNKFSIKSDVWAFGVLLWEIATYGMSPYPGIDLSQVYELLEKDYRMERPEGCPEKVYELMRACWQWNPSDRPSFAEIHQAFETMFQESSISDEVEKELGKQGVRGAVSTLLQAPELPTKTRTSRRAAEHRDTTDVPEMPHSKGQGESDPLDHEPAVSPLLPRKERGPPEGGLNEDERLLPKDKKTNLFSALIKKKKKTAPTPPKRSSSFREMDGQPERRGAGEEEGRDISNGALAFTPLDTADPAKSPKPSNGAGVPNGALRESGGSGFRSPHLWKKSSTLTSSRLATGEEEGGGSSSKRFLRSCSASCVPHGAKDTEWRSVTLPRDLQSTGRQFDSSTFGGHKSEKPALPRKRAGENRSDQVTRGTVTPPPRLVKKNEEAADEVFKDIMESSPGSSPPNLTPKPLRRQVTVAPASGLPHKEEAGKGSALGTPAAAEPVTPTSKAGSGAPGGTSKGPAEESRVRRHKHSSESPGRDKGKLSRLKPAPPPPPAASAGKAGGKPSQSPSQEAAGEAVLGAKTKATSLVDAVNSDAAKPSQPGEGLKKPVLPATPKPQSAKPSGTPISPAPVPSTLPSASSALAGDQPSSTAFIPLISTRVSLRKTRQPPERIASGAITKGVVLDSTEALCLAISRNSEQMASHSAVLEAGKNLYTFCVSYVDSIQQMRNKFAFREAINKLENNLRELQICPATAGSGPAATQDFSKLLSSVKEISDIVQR
Sequence of Serine/threonine-protein kinase Chk1 (Homo sapiens) (O14757 whole entry): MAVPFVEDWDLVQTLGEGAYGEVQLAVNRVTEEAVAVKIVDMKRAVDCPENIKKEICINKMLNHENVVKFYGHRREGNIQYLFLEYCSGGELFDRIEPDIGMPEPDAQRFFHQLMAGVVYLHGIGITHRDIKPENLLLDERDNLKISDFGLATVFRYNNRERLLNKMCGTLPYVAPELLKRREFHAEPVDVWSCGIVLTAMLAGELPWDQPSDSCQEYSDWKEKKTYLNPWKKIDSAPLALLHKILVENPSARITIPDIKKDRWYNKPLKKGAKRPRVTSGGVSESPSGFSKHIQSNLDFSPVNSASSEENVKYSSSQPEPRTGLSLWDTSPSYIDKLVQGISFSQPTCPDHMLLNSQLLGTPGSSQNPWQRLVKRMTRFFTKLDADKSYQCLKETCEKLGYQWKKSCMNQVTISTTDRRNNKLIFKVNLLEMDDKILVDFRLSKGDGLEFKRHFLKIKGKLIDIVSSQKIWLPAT
Sequence of Glycogen synthase kinase-3 beta (Homo sapiens) (P49841 whole entry, looked up): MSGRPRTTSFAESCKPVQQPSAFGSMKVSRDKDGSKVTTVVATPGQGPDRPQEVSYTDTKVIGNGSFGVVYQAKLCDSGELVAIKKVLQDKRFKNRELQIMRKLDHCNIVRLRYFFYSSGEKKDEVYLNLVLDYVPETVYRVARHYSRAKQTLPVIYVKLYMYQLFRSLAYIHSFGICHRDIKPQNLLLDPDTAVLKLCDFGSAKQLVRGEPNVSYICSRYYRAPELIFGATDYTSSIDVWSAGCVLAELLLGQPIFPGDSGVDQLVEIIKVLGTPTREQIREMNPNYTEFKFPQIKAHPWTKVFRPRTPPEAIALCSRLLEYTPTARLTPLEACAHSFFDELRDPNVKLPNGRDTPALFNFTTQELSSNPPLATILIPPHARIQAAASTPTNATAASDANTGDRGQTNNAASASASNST
Sequence of Cyclin-dependent kinase 4/cyclin D1 (P11802 whole entry): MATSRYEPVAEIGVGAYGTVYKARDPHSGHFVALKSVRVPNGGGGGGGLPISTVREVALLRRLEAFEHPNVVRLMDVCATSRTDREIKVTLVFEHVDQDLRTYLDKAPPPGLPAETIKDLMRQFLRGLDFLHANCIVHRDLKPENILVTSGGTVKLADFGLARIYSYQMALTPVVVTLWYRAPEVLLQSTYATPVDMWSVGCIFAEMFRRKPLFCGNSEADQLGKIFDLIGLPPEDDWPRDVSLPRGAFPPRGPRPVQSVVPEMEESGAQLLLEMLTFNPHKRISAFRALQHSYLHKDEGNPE
Sequence of Cyclin-dependent kinase 4/cyclin D1 (P24385 whole entry, further chain): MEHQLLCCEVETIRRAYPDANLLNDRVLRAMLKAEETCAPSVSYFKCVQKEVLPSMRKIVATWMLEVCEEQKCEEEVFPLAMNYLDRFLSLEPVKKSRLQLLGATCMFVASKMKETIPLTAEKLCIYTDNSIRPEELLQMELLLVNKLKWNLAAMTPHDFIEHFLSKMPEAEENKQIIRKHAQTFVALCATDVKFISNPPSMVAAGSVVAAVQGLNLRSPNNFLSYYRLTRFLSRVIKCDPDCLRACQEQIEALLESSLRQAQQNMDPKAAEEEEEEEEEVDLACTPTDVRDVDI
Sequence of Cyclin-dependent kinase 7/ cyclin H (P51946 whole entry): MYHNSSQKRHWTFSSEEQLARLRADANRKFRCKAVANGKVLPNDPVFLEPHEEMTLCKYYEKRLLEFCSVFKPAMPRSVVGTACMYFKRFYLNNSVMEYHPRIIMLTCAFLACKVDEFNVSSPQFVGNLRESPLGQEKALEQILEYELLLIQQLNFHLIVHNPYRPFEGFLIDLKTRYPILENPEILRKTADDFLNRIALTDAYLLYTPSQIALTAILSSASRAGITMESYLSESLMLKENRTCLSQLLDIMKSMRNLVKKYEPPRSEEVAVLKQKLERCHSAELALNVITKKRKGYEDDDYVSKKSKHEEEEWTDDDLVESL
Sequence of Cyclin-dependent kinase 7/ cyclin H (P50613 whole entry): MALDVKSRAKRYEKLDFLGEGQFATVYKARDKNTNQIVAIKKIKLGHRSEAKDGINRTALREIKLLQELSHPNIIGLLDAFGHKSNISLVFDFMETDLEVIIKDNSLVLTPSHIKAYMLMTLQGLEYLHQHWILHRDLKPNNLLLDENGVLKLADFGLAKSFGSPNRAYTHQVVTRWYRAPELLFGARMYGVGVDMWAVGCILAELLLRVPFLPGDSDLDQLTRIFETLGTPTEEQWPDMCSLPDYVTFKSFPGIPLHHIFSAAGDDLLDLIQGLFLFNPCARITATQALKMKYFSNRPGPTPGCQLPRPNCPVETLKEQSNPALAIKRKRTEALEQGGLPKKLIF

SMILES: Nc1n[nH]c(N)c1/N=N/c1ccc(O)cc1
- pIC50 [1]: 4.36
- Activity [2]: 1811960
- Activity [3]: 11.4%
- Activity [4]: 22620
- Activity [5]: Active
- Activity [6]: Active
- residual activity [7]: 99%
- Activity [8]: 6047138
- Activity [9]: 55.7%
- Activity [10]: 20%
- Activity [11]: 5069600
- Activity [12]: 12005
- Activity [13]: 27.2%
- residual activity [14]: 89%
- pIC50 [15]: 4.87
- residual activity [16]: 31%
- pIC50 [17]: 5.46
- residual activity [18]: 84%
- Activity [19]: 3342533
- Activity [20]: 3785908
- pIC50 [21]: 4.59
- residual activity [22]: 81%
- Activity [23]: 2951620
- pIC50 [24]: 4.70
- residual activity [25]: 82%
- Activity [26]: 22%
- Activity [27]: 6.8%
- residual activity [28]: 6.9%
- residual activity [29]: 51%

— ChEMBL document CHEMBL1137343, “4-arylazo-3,5-diamino-1H-pyrazole CDK inhibitors: SAR study, crystal structure in complex with CDK2, selectivity, and cellular effects” (J Med Chem, 2006)
